Key:
[1] = test system: Panel ovarian (Carcinoma cell lines); assay: Cytotoxic activity was measured against human Ovarian carcinoma cell lines; type: functional, cell-based
Outline: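 Ovarian carcinoma line 1A9, a subclone of A2780, grown as monolayers in 96-well plates for 96 h at 37 °C, 5% CO₂. Cell protein quantitated (Skehan method). IC₅₀ = concentration inhibiting the increase in cell protein by 50%.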

ptx-10/22 = assay: Relative resistance was measured against human paclitaxel-resistant cell lines; type: functional, cell-based; settings: 1A9(PTX22)
Bos taurus [2] = organism: Bos taurus; assay: Polymerizing activity of tubulin in glutamate against bovine brain tubulin homogenate was measured at 0.8M concentrations; type: functional
Outline: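 Bovine brain tubulin, purified to electrophoretic homogeneity, in 0.8 M monosodium glutamate (from 2 M stock, pH 6.6), room temperature, no GTP. Polymer removed by centrifugation. IC₅₀ = concentration reducing supernatant protein by 50% relative to drug-free control. Maximum 40 µM. At least three independent experiments, or at least two for IC₅₀ over 40 µM.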

Bos taurus [3] = organism: Bos taurus; assay: Polymerizing activity of tubulin in glutamate against bovine brain tubulin homogenate was measured at 0.4 M concentrations; type: functional
Outline: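 Purified, electrophoretically homogeneous bovine brain tubulin assembled at room temperature without GTP or Mg²⁺ in 0.4 M monosodium glutamate (from 2 M stock, pH 6.6). Polymer pelleted by centrifugation. IC₅₀ = drug concentration lowering supernatant protein by 50% versus no-drug control. Up to 40 µM. At least three independent experiments, or at least two where IC₅₀ exceeded 40 µM.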

Bos taurus [4] = organism: Bos taurus; assay: Polymerizing activity of microtubule protein against the twice cycled microtubule protein; type: functional
Outline: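 Twice-cycled microtubule protein, stored in liquid nitrogen, at 1.0 mg/mL final in 0.1 M MES, 1 mM EGTA, 0.5 mM MgCl₂, pH 6.6, 37 °C, no GTP. Compound at 2.5, 5.0 and 10 µM. Absorbance read every 10 s and initial linear slopes taken. EC0.01 = interpolated concentration giving an initial slope of 0.01 A unit/min.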

Burkitts lymphoma cell = assay: Cytotoxic activity against was measured human Burkitt lymphoma cell lines.; type: functional, cell-based
Outline: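 CA46 Burkitt lymphoma cells in 5.0-mL suspension culture, counted after 24 h at 37 °C under 5% CO₂. IC₅₀ = drug concentration halving the increase in cell number. Highest concentration 100 nM. At least two independent experiments.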

[5] = test system: Panel colon (Carcinoma cell lines); assay: Cytotoxic activity was measured against human colon carcinoma cell lines; type: functional, cell-based
Outline: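 HCT116 colon carcinoma monolayers in 96-well plates, 48 h at 37 °C under 5% CO₂. Cell protein measured. IC₅₀ = concentration giving 50% inhibition of the increase in cell protein.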

| SMILES | IC50 [1] | relative resistance (ptx-10/22) | IC50 (Bos taurus [2]) | IC50 (Bos taurus [3]) | EC0.01 (relative to paclitaxel) (Bos taurus [4]) | IC50 (Burkitts lymphoma cell) | IC50 [5] |
| --- | --- | --- | --- | --- | --- | --- | --- |
| CC(=O)O[C@H]1C(=O)[C@@]2(C)[C@H]([C@H](OC(=O)c3ccc(F)c(F)c3)[C@]3(O)C[C@H](OC(=O)[C@H](O)[C@@H](NC(=O)c4ccccc4)c4ccccc4)C(C)=C1C3(C)C)[C@]1(OC(C)=O)CO[C@@H]1C[C@@H]2O | 3.4 relative to paclitaxel | 0.57 | 3.1 relative to paclitaxel | > 1.7 relative to paclitaxel | 2.2 | 0.33 relative to paclitaxel | 2.7 relative to paclitaxel |
| CC(=O)O[C@H]1C(=O)[C@@]2(C)[C@H]([C@H](OC(=O)c3cc([N+](=O)[O-])cc([N+](=O)[O-])c3)[C@]3(O)C[C@H](OC(=O)[C@H](O)[C@@H](NC(=O)c4ccccc4)c4ccccc4)C(C)=C1C3(C)C)[C@]1(OC(C)=O)CO[C@@H]1C[C@@H]2O | 20 relative to paclitaxel |  | > 8.9 relative to paclitaxel | > 1.7 relative to paclitaxel | 4.2 | 2.3 relative to paclitaxel | 3.1 relative to paclitaxel |
| CC(=O)O[C@H]1C(=O)[C@@]2(C)[C@H]([C@H](OC(=O)c3cccc(F)c3F)[C@]3(O)C[C@H](OC(=O)[C@H](O)[C@@H](NC(=O)c4ccccc4)c4ccccc4)C(C)=C1C3(C)C)[C@]1(OC(C)=O)CO[C@@H]1C[C@@H]2O | 14 relative to paclitaxel |  | > 8.9 relative to paclitaxel | > 1.7 relative to paclitaxel | 0.8 |  | 0.55 relative to paclitaxel |
| CC(=O)O[C@H]1C(=O)[C@@]2(C)[C@H]([C@H](OC(=O)c3ccccc3N=[N+]=[N-])[C@]3(O)C[C@H](OC(=O)[C@H](O)[C@@H](NC(=O)c4ccccc4)c4ccccc4)C(C)=C1C3(C)C)[C@]1(OC(C)=O)CO[C@@H]1C[C@@H]2O | 0.77 relative to paclitaxel | 0.67 |  | 0.38 relative to paclitaxel | 0.7 |  | 0.36 relative to paclitaxel |
| COc1cc(C(=O)O[C@H]2[C@@H]3[C@]4(OC(C)=O)CO[C@@H]4C[C@H](O)[C@@]3(C)C(=O)[C@H](OC(C)=O)C3=C(C)[C@@H](OC(=O)[C@H](O)[C@@H](NC(=O)c4ccccc4)c4ccccc4)C[C@]2(O)C3(C)C)cc(OC)c1OC | > 48 relative to paclitaxel |  | > 8.9 relative to paclitaxel | > 1.7 relative to paclitaxel | 32 | > 3.3 relative to paclitaxel | 110 relative to paclitaxel |
| CC(=O)O[C@H]1C(=O)[C@@]2(C)[C@H]([C@H](OC(=O)c3cc(Cl)cc(Cl)c3)[C@]3(O)C[C@H](OC(=O)[C@H](O)[C@@H](NC(=O)c4ccccc4)c4ccccc4)C(C)=C1C3(C)C)[C@]1(OC(C)=O)CO[C@@H]1C[C@@H]2O | 0.38 relative to paclitaxel | 0.48 |  | 0.91 relative to paclitaxel | 0.44 | 0.67 relative to paclitaxel | 0.51 relative to paclitaxel |
| CC(=O)O[C@H]1C(=O)[C@@]2(C)[C@H]([C@H](OC(=O)c3cccc(C#N)c3)[C@]3(O)C[C@H](OC(=O)[C@H](O)[C@@H](NC(=O)c4ccccc4)c4ccccc4)C(C)=C1C3(C)C)[C@]1(OC(C)=O)CO[C@@H]1C[C@@H]2O | 0.32 relative to paclitaxel | 1.3 |  | 0.63 relative to paclitaxel | 1 |  | 1.1 relative to paclitaxel |
| COc1cccc(C(=O)O[C@H]2[C@@H]3[C@]4(OC(C)=O)CO[C@@H]4C[C@H](O)[C@@]3(C)C(=O)[C@H](OC(C)=O)C3=C(C)[C@@H](OC(=O)[C@H](O)[C@@H](NC(=O)c4ccccc4)c4ccccc4)C[C@]2(O)C3(C)C)c1 | 0.095 relative to paclitaxel | 0.71 |  | 0.22 relative to paclitaxel | 0.5 | 0.27 relative to paclitaxel | 0.35 relative to paclitaxel |
| CC(=O)O[C@H]1C(=O)[C@@]2(C)[C@H]([C@H](OC(=O)c3cccc(C(F)(F)F)c3)[C@]3(O)C[C@H](OC(=O)[C@H](O)[C@@H](NC(=O)c4ccccc4)c4ccccc4)C(C)=C1C3(C)C)[C@]1(OC(C)=O)CO[C@@H]1C[C@@H]2O | 1.4 relative to paclitaxel |  | 6.7 relative to paclitaxel | > 1.7 relative to paclitaxel | 1.3 | 0.67 relative to paclitaxel | 3 relative to paclitaxel |
| COc1cccc(C(=O)O[C@H]2[C@@H]3[C@]4(OC(C)=O)CO[C@@H]4C[C@H](O)[C@@]3(C)C(=O)[C@H](OC(C)=O)C3=C(C)[C@@H](OC(=O)[C@H](O)[C@@H](NC(=O)c4ccccc4)c4ccccc4)C[C@]2(O)C3(C)C)c1OC | > 48 relative to paclitaxel |  | > 8.9 relative to paclitaxel | > 1.7 relative to paclitaxel | > 270 | > 3.3 relative to paclitaxel | 59 relative to paclitaxel |
| CC(=O)O[C@H]1C(=O)[C@@]2(C)[C@H]([C@H](OC(=O)c3cc(F)ccc3F)[C@]3(O)C[C@H](OC(=O)[C@H](O)[C@@H](NC(=O)c4ccccc4)c4ccccc4)C(C)=C1C3(C)C)[C@]1(OC(C)=O)CO[C@@H]1C[C@@H]2O | 0.67 relative to paclitaxel | 0.57 |  | 0.29 relative to paclitaxel | 0.34 | 0.67 relative to paclitaxel | 0.44 relative to paclitaxel |
| CC(=O)O[C@H]1C(=O)[C@@]2(C)[C@H]([C@H](OC(=O)c3cc(F)cc(F)c3)[C@]3(O)C[C@H](OC(=O)[C@H](O)[C@@H](NC(=O)c4ccccc4)c4ccccc4)C(C)=C1C3(C)C)[C@]1(OC(C)=O)CO[C@@H]1C[C@@H]2O | 0.12 relative to paclitaxel | 1.1 |  | 0.29 relative to paclitaxel | 0.6 |  | 0.36 relative to paclitaxel |
| COc1ccc(OC)c(C(=O)O[C@H]2[C@@H]3[C@]4(OC(C)=O)CO[C@@H]4C[C@H](O)[C@@]3(C)C(=O)[C@H](OC(C)=O)C3=C(C)[C@@H](OC(=O)[C@H](O)[C@@H](NC(=O)c4ccccc4)c4ccccc4)C[C@]2(O)C3(C)C)c1 | 0.12 relative to paclitaxel | 0.76 |  | 0.2 relative to paclitaxel | 0.5 | 0.67 relative to paclitaxel | 0.14 relative to paclitaxel |
| CC(=O)O[C@H]1C(=O)[C@@]2(C)[C@H]([C@H](OC(=O)c3cccc(Cl)c3)[C@]3(O)C[C@H](OC(=O)[C@H](O)[C@@H](NC(=O)c4ccccc4)c4ccccc4)C(C)=C1C3(C)C)[C@]1(OC(C)=O)CO[C@@H]1C[C@@H]2O | 0.05 relative to paclitaxel | 2.9 |  | 0.3 relative to paclitaxel | 0.92 | 0.67 relative to paclitaxel | 1.7 relative to paclitaxel |
| CC(=O)O[C@H]1C(=O)[C@@]2(C)[C@H]([C@H](OC(=O)c3ccc(Cl)c(Cl)c3)[C@]3(O)C[C@H](OC(=O)[C@H](O)[C@@H](NC(=O)c4ccccc4)c4ccccc4)C(C)=C1C3(C)C)[C@]1(OC(C)=O)CO[C@@H]1C[C@@H]2O | 1 relative to paclitaxel | 0.27 |  | 0.41 relative to paclitaxel | 0.76 |  | 0.77 relative to paclitaxel |
| CSc1cccc(C(=O)O[C@H]2[C@@H]3[C@]4(OC(C)=O)CO[C@@H]4C[C@H](O)[C@@]3(C)C(=O)[C@H](OC(C)=O)C3=C(C)[C@@H](OC(=O)[C@H](O)[C@@H](NC(=O)c4ccccc4)c4ccccc4)C[C@]2(O)C3(C)C)c1 | 3.3 relative to paclitaxel | 0.52 | 2.7 relative to paclitaxel | > 1.7 relative to paclitaxel |  | 1 relative to paclitaxel |  |
| CC(=O)O[C@H]1C(=O)[C@@]2(C)[C@H]([C@H](OC(=O)c3cccc(Br)c3)[C@]3(O)C[C@H](OC(=O)[C@H](O)[C@@H](NC(=O)c4ccccc4)c4ccccc4)C(C)=C1C3(C)C)[C@]1(OC(C)=O)CO[C@@H]1C[C@@H]2O | 0.32 relative to paclitaxel | 0.42 |  | 0.24 relative to paclitaxel | 0.8 |  | 0.32 relative to paclitaxel |
| CC(=O)O[C@H]1C(=O)[C@@]2(C)[C@H]([C@H](OC(=O)c3cccc(F)c3)[C@]3(O)C[C@H](OC(=O)[C@H](O)[C@@H](NC(=O)c4ccccc4)c4ccccc4)C(C)=C1C3(C)C)[C@]1(OC(C)=O)CO[C@@H]1C[C@@H]2O | 0.4 relative to paclitaxel | 0.96 | 2.6 relative to paclitaxel | 1.2 relative to paclitaxel | 0.7 |  | 0.45 relative to paclitaxel |
| CC(=O)O[C@H]1C(=O)[C@@]2(C)[C@H]([C@H](OC(=O)c3cccc(N=[N+]=[N-])c3)[C@]3(O)C[C@H](OC(=O)[C@H](O)[C@@H](NC(=O)c4ccccc4)c4ccccc4)C(C)=C1C3(C)C)[C@]1(OC(C)=O)CO[C@@H]1C[C@@H]2O | 0.18 relative to paclitaxel | 0.27 |  | 0.2 relative to paclitaxel | 0.37 | 0.17 relative to paclitaxel | 1.4 relative to paclitaxel |
| CC(=O)O[C@H]1C(=O)[C@@]2(C)[C@H]([C@H](OC(=O)c3ccc(O)cc3)[C@]3(O)C[C@H](OC(=O)[C@H](O)[C@@H](NC(=O)c4ccccc4)c4ccccc4)C(C)=C1C3(C)C)[C@]1(OC(C)=O)CO[C@@H]1C[C@@H]2O | 31 relative to paclitaxel |  | > 8.9 relative to paclitaxel | > 1.7 relative to paclitaxel | 19 | 3 relative to paclitaxel | 52 relative to paclitaxel |
| CC(=O)O[C@H]1C(=O)[C@@]2(C)[C@H]([C@H](OC(=O)c3ccc(Cl)cc3)[C@]3(O)C[C@H](OC(=O)[C@H](O)[C@@H](NC(=O)c4ccccc4)c4ccccc4)C(C)=C1C3(C)C)[C@]1(OC(C)=O)CO[C@@H]1C[C@@H]2O | 7.6 relative to paclitaxel |  | > 8.9 relative to paclitaxel | > 1.7 relative to paclitaxel |  | 1.3 relative to paclitaxel |  |
